Measurements reported in ChEMBL document CHEMBL1275278, “Synthesis and pharmacological evaluation of clubbed isopropylthiazole derived triazolothiadiazoles, triazolothiadiazines and mannich bases as potential antimicrobial and antitubercular agents” (Eur J Med Chem, 2010).
Converted amounts (≈) assume the structure as drawn.

Legend:
Klebsiella pneumoniae = experiment: Antibacterial activity against Klebsiella pneumoniae ATCC 10031 after 24 hrs by broth microdilution method; type: functional; settings: ATCC 10031, 24 h
Summary of the method: (§1)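 Broth dilution in Mueller-Hinton broth. Tubes inoculated at 10⁵ cfu/mL and incubated 37 °C for 24 h. MIC taken as lowest concentration completely inhibiting growth. Media and media-plus-DMSO growth controls; ciprofloxacin and norfloxacin as reference standards.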

Bacillus subtilis = experiment: Antibacterial activity against Bacillus subtilis ATCC 60511 after 24 hrs by broth microdilution method; type: functional; settings: ATCC 60511, 24 h; summary of the method: as §1
Aspergillus niger = experiment: Antifungal activity against Aspergillus niger ATCC 6275 after 24 hrs by broth microdilution method; type: functional; settings: ATCC 6275, 24 h
Candida tropicalis = experiment: Antifungal activity against Candida tropicalis ATCC 1369 after 24 hrs by broth microdilution method; type: functional; settings: ATCC 1369, 24 h
[1] = tested on: Mycobacterium tuberculosis; experiment: Antimycobacterial activity against Mycobacterium tuberculosis H37Rv after 21 days by broth dilution assay; type: functional; settings: 504 h
Summary of the method: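 Frozen culture in Middlebrook 7H9 broth with 10% albumin-dextrose-catalase and 0.2% glycerol, thawed and diluted in broth to 10⁵ cfu/mL. Compounds dissolved in DMSO, twofold diluted in broth; final DMSO 1.3%. Tubes inoculated, incubated at 37 °C. Growth compared visually against drug-free and drug- and inoculum-free controls and isoniazid. MIC = lowest concentration inhibiting ≥99% of the starting bacterial population.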

Staphylococcus aureus = experiment: Antibacterial activity against Staphylococcus aureus ATCC 11632 after 24 hrs by broth microdilution method; type: functional; settings: ATCC 11632, 24 h; summary of the method: as §1
Saccharomyces cerevisiae = experiment: Antifungal activity against Saccharomyces cerevisiae ATCC 9763 after 24 hrs by broth microdilution method; type: functional; settings: ATCC 9763, 24 h
Enterococcus faecalis = experiment: Antibacterial activity against Streptococcus faecalis ATCC 14506 after 24 hrs by broth microdilution method; type: functional; settings: ATCC 14506, 24 h; summary of the method: as §1
Escherichia coli = experiment: Antibacterial activity against Escherichia coli ATCC 10536 after 24 hrs by broth microdilution method; type: functional; settings: ATCC 10536, 24 h; summary of the method: as §1
Pseudomonas aeruginosa = experiment: Antibacterial activity against Pseudomonas aeruginosa ATCC 10145 after 24 hrs by broth microdilution method; type: functional; settings: ATCC 10145, 24 h; summary of the method: as §1
[2] = Cytotoxicity against human A549 cells assessed as cell viability at 250 uM by MTT assay relative to control; type: cell-based; settings: read-out: Activity
Summary of the method: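 A549 lung adenocarcinoma cells grown with fetal bovine serum. Compounds held as 10 mM DMSO stocks at −20 °C and diluted in culture medium before treatment (50–250 µM). Viability read by MTT assay against untreated cells and DMSO vehicle control. Two experiments, each with triplicate readings.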

SMILES | MIC (Klebsiella pneumoniae) | MIC (Bacillus subtilis) | MIC (Aspergillus niger) | MIC (Candida tropicalis) | MIC [1] | MIC (Staphylococcus aureus) | MIC (Saccharomyces cerevisiae) | MIC (Enterococcus faecalis) | MIC (Escherichia coli) | MIC (Pseudomonas aeruginosa) | viability at 250 µM [2]
CC(C)c1csc(-c2nnc3sc(S)nn23)n1 | 31.2 µg/mL (≈ 110 µM) | 16 µg/mL (≈ 56.5 µM) | 16 µg/mL (≈ 56.5 µM) | 8 µg/mL (≈ 28.2 µM) | 31.2 µg/mL (≈ 110 µM) | 125 µg/mL (≈ 441 µM) | 16 µg/mL (≈ 56.5 µM) | 31.2 µg/mL (≈ 110 µM) | 62.5 µg/mL (≈ 221 µM) | 31.2 µg/mL (≈ 110 µM) | –
Cc1nn2c(-c3nc(C(C)C)cs3)nnc2s1 | 16 µg/mL (≈ 60.3 µM) | 31.2 µg/mL (≈ 118 µM) | 31.2 µg/mL (≈ 118 µM) | 31.2 µg/mL (≈ 118 µM) | 31.2 µg/mL (≈ 118 µM) | 62.5 µg/mL (≈ 236 µM) | 62.5 µg/mL (≈ 236 µM) | 31.2 µg/mL (≈ 118 µM) | 125 µg/mL (≈ 471 µM) | 62.5 µg/mL (≈ 236 µM) | –
COc1cc(C2Nn3c(nnc3-c3nc(C(C)C)cs3)S2)cc(OC)c1OC (stereo not given) | 62.5 µg/mL (≈ 149 µM) | 31.2 µg/mL (≈ 74.5 µM) | 31.2 µg/mL (≈ 74.5 µM) | 16 µg/mL (≈ 38.1 µM) | 62.5 µg/mL (≈ 149 µM) | 31.2 µg/mL (≈ 74.5 µM) | 16 µg/mL (≈ 38.1 µM) | 31.2 µg/mL (≈ 74.5 µM) | 125 µg/mL (≈ 298 µM) | 31.2 µg/mL (≈ 74.5 µM) | –
CC(C)c1csc(-c2nnc3n2NC(c2ccc(O)cc2)S3)n1 (stereo not given) | 62.5 µg/mL (≈ 181 µM) | 31.2 µg/mL (≈ 90.5 µM) | 125 µg/mL (≈ 362 µM) | 125 µg/mL (≈ 362 µM) | 125 µg/mL (≈ 362 µM) | 62.5 µg/mL (≈ 181 µM) | 62.5 µg/mL (≈ 181 µM) | 62.5 µg/mL (≈ 181 µM) | 62.5 µg/mL (≈ 181 µM) | 62.5 µg/mL (≈ 181 µM) | –
CC(C)c1csc(-c2nnc3n2NC(c2ccc([N+](=O)[O-])cc2)S3)n1 (stereo not given) | 31.2 µg/mL (≈ 83.5 µM) | 62.5 µg/mL (≈ 167 µM) | 8 µg/mL (≈ 21.4 µM) | 8 µg/mL (≈ 21.4 µM) | 62.5 µg/mL (≈ 167 µM) | 125 µg/mL (≈ 334 µM) | 16 µg/mL (≈ 42.7 µM) | 125 µg/mL (≈ 334 µM) | 62.5 µg/mL (≈ 167 µM) | 125 µg/mL (≈ 334 µM) | –
CC(C)c1csc(-c2n[nH]c(=S)n2NC(=O)c2ccccc2)n1 | 125 µg/mL (≈ 362 µM) | 31.2 µg/mL (≈ 90.5 µM) | 16 µg/mL (≈ 46.3 µM) | 31.2 µg/mL (≈ 90.5 µM) | 16 µg/mL (≈ 46.3 µM) | 16 µg/mL (≈ 46.3 µM) | 62.5 µg/mL (≈ 181 µM) | 31.2 µg/mL (≈ 90.5 µM) | 31.2 µg/mL (≈ 90.5 µM) | 16 µg/mL (≈ 46.3 µM) | –
Cc1ccc(C(=O)Nn2c(-c3nc(C(C)C)cs3)n[nH]c2=S)cc1 | 62.5 µg/mL (≈ 174 µM) | 62.5 µg/mL (≈ 174 µM) | 62.5 µg/mL (≈ 174 µM) | 125 µg/mL (≈ 348 µM) | 31.2 µg/mL (≈ 86.9 µM) | 62.5 µg/mL (≈ 174 µM) | 62.5 µg/mL (≈ 174 µM) | 125 µg/mL (≈ 348 µM) | 62.5 µg/mL (≈ 174 µM) | 125 µg/mL (≈ 348 µM) | –
CC(C)c1csc(-c2n[nH]c(=S)n2NC(=O)c2ccc(O)cc2)n1 | 31.2 µg/mL (≈ 86.5 µM) | 31.2 µg/mL (≈ 86.5 µM) | 125 µg/mL (≈ 346 µM) | 125 µg/mL (≈ 346 µM) | 62.5 µg/mL (≈ 173 µM) | 125 µg/mL (≈ 346 µM) | 31.2 µg/mL (≈ 86.5 µM) | 62.5 µg/mL (≈ 173 µM) | 31.2 µg/mL (≈ 86.5 µM) | 31.2 µg/mL (≈ 86.5 µM) | –
COc1ccc(C(=O)Nn2c(-c3nc(C(C)C)cs3)n[nH]c2=S)cc1 | 16 µg/mL (≈ 42.6 µM) | 62.5 µg/mL (≈ 166 µM) | 16 µg/mL (≈ 42.6 µM) | 8 µg/mL (≈ 21.3 µM) | 16 µg/mL (≈ 42.6 µM) | 62.5 µg/mL (≈ 166 µM) | 4 µg/mL (≈ 10.7 µM) | 125 µg/mL (≈ 333 µM) | 8 µg/mL (≈ 21.3 µM) | 8 µg/mL (≈ 21.3 µM) | 50%
CC(C)c1csc(-c2nn(CN3CCN(C)CC3)c(=S)n2/N=C/c2ccccc2Cl)n1 | 16 µg/mL (≈ 33.6 µM) | 125 µg/mL (≈ 263 µM) | 62.5 µg/mL (≈ 131 µM) | 125 µg/mL (≈ 263 µM) | 31.2 µg/mL (≈ 65.6 µM) | 16 µg/mL (≈ 33.6 µM) | 125 µg/mL (≈ 263 µM) | 31.2 µg/mL (≈ 65.6 µM) | 125 µg/mL (≈ 263 µM) | 31.2 µg/mL (≈ 65.6 µM) | –
COc1ccc(/C=N/n2c(-c3nc(C(C)C)cs3)nn(CN3CCN(C)CC3)c2=S)cc1 | 31.2 µg/mL (≈ 66.3 µM) | 8 µg/mL (≈ 17 µM) | 31.2 µg/mL (≈ 66.3 µM) | 31.2 µg/mL (≈ 66.3 µM) | 16 µg/mL (≈ 33.9 µM) | 31.2 µg/mL (≈ 66.3 µM) | 16 µg/mL (≈ 33.9 µM) | 16 µg/mL (≈ 33.9 µM) | 31.2 µg/mL (≈ 66.3 µM) | 16 µg/mL (≈ 33.9 µM) | –
CC(C)c1csc(-c2nn(CN3CCOCC3)c(=S)n2/N=C/c2ccccc2Cl)n1 | 16 µg/mL (≈ 34.6 µM) | 125 µg/mL (≈ 270 µM) | 31.2 µg/mL (≈ 67.5 µM) | 125 µg/mL (≈ 270 µM) | 31.2 µg/mL (≈ 67.5 µM) | 31.2 µg/mL (≈ 67.5 µM) | 125 µg/mL (≈ 270 µM) | 62.5 µg/mL (≈ 135 µM) | 62.5 µg/mL (≈ 135 µM) | 62.5 µg/mL (≈ 135 µM) | –
COc1ccc(/C=N/n2c(-c3nc(C(C)C)cs3)nn(CN3CCOCC3)c2=S)cc1 | 31.2 µg/mL (≈ 68.1 µM) | 125 µg/mL (≈ 273 µM) | 16 µg/mL (≈ 34.9 µM) | 31.2 µg/mL (≈ 68.1 µM) | – | 125 µg/mL (≈ 273 µM) | 62.5 µg/mL (≈ 136 µM) | 62.5 µg/mL (≈ 136 µM) | 125 µg/mL (≈ 273 µM) | 16 µg/mL (≈ 34.9 µM) | –
CC(C)c1csc(-c2nn(CN3CCOCC3)c(=S)n2/N=C/c2ccc(N(C)C)cc2)n1 | 31.2 µg/mL (≈ 66.3 µM) | 16 µg/mL (≈ 33.9 µM) | 16 µg/mL (≈ 33.9 µM) | 31.2 µg/mL (≈ 66.3 µM) | 16 µg/mL (≈ 33.9 µM) | 16 µg/mL (≈ 33.9 µM) | 62.5 µg/mL (≈ 133 µM) | 31.2 µg/mL (≈ 66.3 µM) | 31.2 µg/mL (≈ 66.3 µM) | 31.2 µg/mL (≈ 66.3 µM) | –
COc1cc(/C=N/n2c(-c3nc(C(C)C)cs3)nn(CN3CCOCC3)c2=S)cc(OC)c1OC | 16 µg/mL (≈ 30.8 µM) | 62.5 µg/mL (≈ 121 µM) | 62.5 µg/mL (≈ 121 µM) | 62.5 µg/mL (≈ 121 µM) | 31.2 µg/mL (≈ 60.3 µM) | 125 µg/mL (≈ 241 µM) | 125 µg/mL (≈ 241 µM) | 62.5 µg/mL (≈ 121 µM) | 125 µg/mL (≈ 241 µM) | 62.5 µg/mL (≈ 121 µM) | –
